# ChEMBL document CHEMBL4177671, “Selenium-containing analogues of WC-9 are extremely potent inhibitors of Trypanosoma cruzi proliferation” (Bioorg Med Chem, 2017)
# pEC50: −log10 of the molar value.
# System: not listed separately
# Test: Cytotoxicity against African green monkey Vero cells after 3 to 4 days by Alamar Blue dye-based spectrophotometric method
# Format: cell-based
# Conditions: chlorocebus sabaeus, read-out: ED50 (the source's name)
# Procedure, shortened: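 Vero cell cytotoxicity was measured by Alamar Blue assay following a previously described method.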
row,SMILES,CC50 [µM]
1,N#CSCCOc1ccc(Oc2ccccc2)cc1,82.6
2,N#C[Se]CCOc1ccc(Oc2cccc(F)c2)cc1,153
3,N#C[Se]CCOc1cccc(Oc2ccccc2F)c1,140
4,N#C[Se]CCOc1cccc(I)c1,> 62.5
5,N#C[Se]CCOc1ccc(Cl)cc1Cl,> 62.5
6,N#CSCCOc1ccc(Sc2ccccc2)cc1,> 62.5
7,N#C[Se]CCOc1cccc(Oc2ccc(F)cc2)c1,> 125
8,N#C[Se]CCOc1cccc(Oc2ccccc2)c1,> 150
9,N#C[Se]CCOc1ccc(Oc2ccc(F)cc2)cc1,122
10,N#C[Se]CCOc1cccc(Oc2ccc(Cl)cc2)c1,> 125
11,N#CSCC1Cc2cc(Oc3ccccc3)ccc2O1 (stereo not drawn),> 62.5
12,N#C[Se]CCOc1ccc(Oc2ccccc2)cc1,> 100
13,N#C[Se]CCOc1cccc(Oc2cccc(F)c2)c1,> 62.5
14,N#C[Se]CCOc1ccc(I)cc1,> 50
15,N#CSCCOc1cccc(Sc2ccccc2)c1,> 50
16,N#C[Se]CC1Cc2cc(Oc3ccccc3)ccc2O1 (racemic),> 125
17,N#C[Se]CC1Cc2ccc(Oc3ccccc3)cc2O1 (racemic),> 125
18,N#C[Se]CC1Cc2c(Oc3ccccc3)cccc2O1 (racemic),> 125

# System: Trypanosoma cruzi
# Test: Antitrypanosomal activity against tdTomato red labeled trypomastigote stage of Trypanosoma cruzi infected in gamma-irradiated African green monkey Vero cells after 3 days by fluorescence assay
# Format: functional
# Conditions: light or radiation study, 72 h, read-out: ED50 (the source's name)
# Procedure, shortened: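 Vero cells, gamma-irradiated at 2,000 Rads, were seeded at 3.4×10^4 per well in RPMI with 10% FBS and incubated overnight at 35 °C, 7% CO2. They were infected with 3.4×10^5 CL-strain tdTomato trypomastigotes per well for 5 h, then washed. Serial dilutions of 1.56–25 μM were run in quadruplicate, with benznidazole at 0.39–6.25 μM. Fluorescence was read at day 3. ED50 was obtained by non-linear regression.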
row,SMILES,pEC50
1,N#CSCCOc1ccc(Oc2ccccc2)cc1,5.30
2,N#CSCc1cc2cc(Oc3ccccc3)ccc2o1,5.28
3,N#COCCOc1ccc(Oc2ccccc2)cc1,< 5.00
4,N#C[Se]CCOc1ccc(Oc2cccc(F)c2)cc1,7.07
5,N#C[Se]CCOc1cccc(Oc2ccccc2F)c1,6.90
6,N#C[Se]CCOc1cccc(I)c1,5.26
7,N#C[Se]CCOc1ccc(Cl)cc1Cl,5.86
8,N#CSCCOc1ccc(Sc2ccccc2)cc1,5.24
9,N#C[Se]CCOc1cccc(Oc2ccc(F)cc2)c1,7.00
10,N#C[Se]CCOc1cccc(Oc2ccccc2)c1,7.07
11,N#C[Se]CCOc1ccc(Oc2ccc(F)cc2)cc1,6.57
12,CCOP(=O)(OCC)C(CNCCOc1ccccc1)P(=O)(OCC)OCC,5.27
13,N#C[Se]CCOc1cccc(Oc2ccc(Cl)cc2)c1,6.94
14,NC(=O)OCCOc1ccc(Oc2ccccc2)cc1,< 5.00
15,O=P(O)(O)C(CNCCOc1ccccc1)P(=O)(O)O,5.24
16,N#CSCC1Cc2cc(Oc3ccccc3)ccc2O1 (stereo not drawn),5.22
17,O=[N+]([O-])c1ccc(Oc2cccc(Br)c2)cc1,< 4.00
18,N#C[Se]CCOc1ccc(Oc2ccccc2)cc1,6.96
19,N#C[Se]CCOc1cccc(Oc2cccc(F)c2)c1,7.12
20,N#C[Se]CCOc1ccc(I)cc1,< 5.00
21,N#CSCCOc1cccc(Sc2ccccc2)c1,< 5.00
22,N#C[Se]CC1Cc2cc(Oc3ccccc3)ccc2O1 (racemic),7.08
23,N#C[Se]CC1Cc2ccc(Oc3ccccc3)cc2O1 (racemic),6.92
24,N#C[Se]CC1Cc2c(Oc3ccccc3)cccc2O1 (racemic),6.39
25,O=C(Cn1ccnc1[N+](=O)[O-])NCc1ccccc1 [BENZNIDAZOLE],5.82

# System: Toxoplasma gondii
# Test: Antiparasitic activity against tachyzoite stage of Toxoplasma gondii expressing red fluorescent protein infected in gamma-irradiated African green monkey Vero cells by fluorescence assay
# Format: functional
# Conditions: light or radiation study, read-out: ED50 (the source's name)
# Procedure, shortened: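 Tachyzoites expressing red fluorescent protein, assayed per an earlier method with published modifications. Plates were read with lids on, bottom read, excitation 544 nm and emission 590 nm. Values are the mean of one experiment carried out in triplicate.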
row,SMILES,pEC50
1,N#CSCCOc1ccc(Oc2ccccc2)cc1,5.32
2,N#CSCCOc1ccc(Sc2ccccc2)cc1,5.34
3,N#C[Se]CCOc1cccc(Oc2ccccc2)c1,5.54
4,N#CSCC1Cc2cc(Oc3ccccc3)ccc2O1 (stereo not drawn),< 5.00
5,N#C[Se]CCOc1ccc(Oc2ccccc2)cc1,5.43
6,N#CSCCOc1cccc(Sc2ccccc2)c1,5.45

# System: not listed separately
# Test: Selectivity index, ratio of ED50 for African green monkey Vero cells to ED50 for Trypanosoma cruzi
# Format: toxicity
# Conditions: Vero cells versus Trypanosoma cruzi, read-out: Ratio ED50
# Procedure, shortened: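 Calculated as ED50 for Vero cytotoxicity divided by ED50 for the parasite.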
row,SMILES,selectivity ratio
1,N#C[Se]CCOc1ccc(Oc2cccc(F)c2)cc1,1800
2,N#C[Se]CCOc1cccc(Oc2ccccc2F)c1,1110
3,N#C[Se]CCOc1cccc(I)c1,> 11.5
4,N#C[Se]CCOc1ccc(Cl)cc1Cl,> 45.3
5,N#CSCCOc1ccc(Sc2ccccc2)cc1,> 10.9
6,N#C[Se]CCOc1cccc(Oc2ccc(F)cc2)c1,> 1260
7,N#C[Se]CCOc1cccc(Oc2ccccc2)c1,> 1760
8,N#C[Se]CCOc1cccc(Oc2ccc(Cl)cc2)c1,> 1100
9,N#CSCC1Cc2cc(Oc3ccccc3)ccc2O1 (stereo not drawn),> 10.4
10,N#C[Se]CCOc1ccc(Oc2ccccc2)cc1,> 917
11,N#C[Se]CCOc1cccc(Oc2cccc(F)c2)c1,> 833
12,N#C[Se]CC1Cc2cc(Oc3ccccc3)ccc2O1 (racemic),> 1500
13,N#C[Se]CC1Cc2ccc(Oc3ccccc3)cc2O1 (racemic),> 1040
14,N#C[Se]CC1Cc2c(Oc3ccccc3)cccc2O1 (racemic),> 307
